For 18 compounds, inhibition, IC50 and Activity results are on record in ChEMBL document CHEMBL4385642, “Optimization and biological evaluation of nicotinamide derivatives as Aurora kinase inhibitors” (Bioorg Med Chem, 2019).

SMILES strings stand for the structures. Active and inactive are the calls of the source. No cut-off for these calls is given here.

Test [1] addresses Aurora kinase B (Homo sapiens) (UniProt Q96GD4). As to the kind of experiment: Inhibition of Aurora B (unknown origin) at 0.2 uM pre-incubated for 10 mins before FAM-labeled peptide substrate addition by mobility shift assay relative to control.
In test [2] the test system is SW-620. As to the kind of experiment: Cytotoxicity in human SW620 cells assessed as reduction in cell viability incubated for 72 hrs by MTT assay. The following applies: SW-620, 72 h. Type of test: functional, cell-based. In short, it runs like this:
(§1)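 Cells in DMEM or RPMI 1640 with 10% FBS and 1% penicillin/streptomycin were seeded at 6 × 10^3/well and grown 24 h at 37 °C, 5% CO2. They were exposed 72 h to graded compound concentrations (DMSO under 0.1%). MTT (5 mg/mL, 10 µL) was added for 4 h at 37 °C and formazan dissolved in DMSO. A492 was read against a 630 nm reference, and IC50 came from concentration–response curves.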
A general note: Tetrazolium dyes change colour on reduction, which living cells bring about.

Test [3] has as its target T1, Aurora kinase A (Homo sapiens) (UniProt O14965).
T1 sequence (whole entry): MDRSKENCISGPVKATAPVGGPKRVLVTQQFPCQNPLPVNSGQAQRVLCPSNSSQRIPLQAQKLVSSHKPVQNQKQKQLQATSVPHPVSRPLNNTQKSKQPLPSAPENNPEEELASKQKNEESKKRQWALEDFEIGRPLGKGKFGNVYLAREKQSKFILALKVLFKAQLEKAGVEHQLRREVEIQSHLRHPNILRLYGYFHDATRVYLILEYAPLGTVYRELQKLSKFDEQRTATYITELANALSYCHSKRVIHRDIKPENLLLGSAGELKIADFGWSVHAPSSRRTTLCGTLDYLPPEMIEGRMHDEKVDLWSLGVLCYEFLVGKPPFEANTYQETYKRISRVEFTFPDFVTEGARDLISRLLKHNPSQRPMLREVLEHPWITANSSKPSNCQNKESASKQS
As to the kind of experiment: Inhibition of Aurora A (unknown origin) at 0.2 uM pre-incubated for 10 mins before FAM-labeled peptide substrate addition by mobility shift assay relative to control.

Test [4] has as its system SW-620. Briefly: Antiproliferative activity against human SW620 cells assessed as effect on cell confluence level at 0.12 to 3.33 ug/ml incubated up to 84 hrs and measured every 1 hr by phase contrast microscopy. Type of test: functional, cell-based. An outline of the steps:
(§2)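 SW620 cells seeded at 5 × 10^3/well and grown 24 h at 37 °C, 5% CO2 inside the IncuCyte. Compounds were then added at 0.12–10.0 µg/mL, with 0.1% DMSO as vehicle control. Phase-contrast images were taken with a 10× objective every 1 h for 84 h. Confluence was scored from the images, in triplicate.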

The subject of another test is NCI-H1975. As to the kind of experiment: Cytotoxicity in human NCI-H1975 cells assessed as reduction in cell viability incubated for 72 hrs by MTT assay. Type of test: functional, cell-based. The conditions noted are these: NCI-H1975, 72 h. An outline of the steps:
as §1

The next test relates to HT-29. Briefly: Cytotoxicity in human HT-29 cells assessed as reduction in cell viability incubated for 72 hrs by MTT assay. It counts as functional, cell-based. The following applies: HT-29, 72 h. An outline of the steps:
as §1

Test [5] concerns SW-620. Briefly: Antiproliferative activity against human SW620 cells assessed as cell confluence level at 10 ug/ml incubated up to 84 hrs and measured every 1 hr by IncuCyte live-cell imaging assay (reference value: 86.5%). It counts as functional. An outline of the steps: as §2
Test [6] has as its system SW-620. As to the kind of experiment: Induction of apoptosis in human SW620 cells at 3.33 ug/ml incubated for 36 hrs by IncuCyte live-cell imaging assay. It counts as functional, cell-based. An outline of the steps: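 Apoptosis kinetics by IncuCyte imaging: SW620 cells at 5 × 10^3/well were pre-grown 24 h at 37 °C, 5% CO2, then given compound (0.12–10.0 µg/mL) or 0.1% DMSO. Green-fluorescent apoptotic cells were counted on images taken with a 10× objective every 1 h over 48 h, in triplicate.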

Test [7] has as its system SW-620. As to the kind of experiment: Antiproliferative activity against human SW620 cells assessed as cell confluence level at 10 ug/ml incubated up to 84 hrs and measured every 1 hr by phase contrast microscopy (reference value: 86.5%). Type of test: functional. An outline of the steps: as §2
For test [8], the system named is SW-620. Briefly: Antiproliferative activity against human SW620 cells assessed as effect on cell confluence level at 0.12 to 3.33 ug/ml incubated up to 84 hrs and measured every 1 hr by IncuCyte live-cell imaging assay. Type of test: functional, cell-based. In short, it runs like this: as §2
In another test the test system is HeLa. As to the kind of experiment: Cytotoxicity in human HeLa cells assessed as reduction in cell viability incubated for 72 hrs by MTT assay. It counts as functional, cell-based. An outline of the steps: as §1
The test system of test [9] is SW-620. Briefly: Cytotoxicity against human SW620 cells assessed as increase in dead cell number at 10 ug/ml incubated for 5 hrs by IncuCyte live-cell imaging assay. It counts as functional, cell-based. An outline of the steps: (§3)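 Live-cell kinetic imaging of SW620 cells (5 × 10^3/well, 24 h pre-culture at 37 °C, 5% CO2) exposed to 0.12–10.0 µg/mL compound or 0.1% DMSO. Red-fluorescent cells were counted as dead cells, imaged with a 10× objective hourly for 84 h, in triplicate.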

The subject of test [10] is SW-620. Briefly: Cytotoxicity against human SW620 cells assessed as increase in dead cell number at 10 ug/ml incubated for 36 hrs by IncuCyte live-cell imaging assay. It counts as functional, cell-based. In short, it runs like this: as §3

Sequence of Aurora kinase B (Homo sapiens) (Q96GD4 whole entry): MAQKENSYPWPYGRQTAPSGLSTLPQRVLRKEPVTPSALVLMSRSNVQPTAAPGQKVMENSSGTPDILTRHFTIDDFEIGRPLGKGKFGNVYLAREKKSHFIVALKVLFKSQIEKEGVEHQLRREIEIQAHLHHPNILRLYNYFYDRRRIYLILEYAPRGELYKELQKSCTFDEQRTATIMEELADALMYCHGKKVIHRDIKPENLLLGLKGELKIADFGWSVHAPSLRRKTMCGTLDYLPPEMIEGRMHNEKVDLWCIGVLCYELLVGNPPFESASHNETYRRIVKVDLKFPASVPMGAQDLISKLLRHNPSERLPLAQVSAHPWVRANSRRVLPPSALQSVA

As to `COc1cc2nccc(Oc3ccc(NC(=O)c4c[nH]c(=O)cc4Nc4ccccc4)cc3)c2cc1OC`, the inhibition – broadly, the drop in the measured response relative to a control, in per cent – in test [1] worked out at 38.7%; in [3], 29.9%. For the same compound, the IC50 (in general, the concentration that inhibits the measured activity by half) with SW-620 [2] was 18.9 µM.

`COc1cc2nccc(Oc3ccc(NC(=O)c4cnc(Cl)cc4Nc4ccc(F)cc4)cc3)c2cc1OC`: the inhibition in test [1] is 51.6%; in test [3], 47.1%. Further, the IC50 in the test with SW-620 [2] turned out to be 6.82 µM.

Turning to `COc1cc2nccc(Oc3ccc(NC(=O)c4cnc(Cl)cc4Nc4ccc(F)c(Br)c4)cc3)c2cc1OC`, the outcome in the test on SW-620 [4], in the test on SW-620 [6] and with SW-620 [8] was inactive. Moreover, the inhibition in [1] was 30.1%; in [3] it was 81.3%. Besides, the IC50 with SW-620 [2] is 1.33 µM; in the test on NCI-H1975, 3.54 µM; with HT-29, above 20 µM; with HeLa, above 20 µM. Besides, the Activity in the test with SW-620 [5] and in the test with SW-620 [7] was 42.6% throughout.

Consider `COc1cc2nccc(Oc3ccc(NC(=O)c4cnc(Cl)cc4Nc4cccc(F)c4)cc3)c2cc1OC`, for which the inhibition in test [1] is 49.6%; in [3], 48.6%. The IC50 in the test on SW-620 [2] amounted to 5.1 µM.

For `COc1cc2nccc(Oc3ccc(NC(=O)c4cnc(Cl)cc4Nc4ccccc4Cl)cc3)c2cc1OC`, the inhibition in test [1] was 57.1%; in test [3], 68.3%. Besides, the IC50 in the test on SW-620 [2] turned out to be 3.6 µM.

As to `COc1cc2nccc(Oc3ccc(NC(=O)c4cnc(Cl)cc4Nc4ccc(F)c(Br)c4)cc3F)c2cc1OC`, the outcome with SW-620 [4], in the test on SW-620 [5], with SW-620 [6], in the test with SW-620 [7] and in the test on SW-620 [8] was inactive. Moreover, the results for the inhibition in test [1] and in test [3] were 30.5% and 82.9%, respectively. Also, the 50% inhibitory concentration (IC50) in the test with SW-620 [2] was 0.61 µM; in the test on NCI-H1975, 1.06 µM; in the test with HT-29, above 20 µM; with HeLa it was above 20 µM. For the same compound, the result in the test with SW-620 [9] and with SW-620 [10] was Active.

Take `COc1cc2nccc(Oc3ccc(NC(=O)c4cnc(Cl)cc4Nc4ccccc4Br)cc3)c2cc1OC`: the figures for the inhibition in [1] and in test [3] were 56.1% and 78.2%, respectively. Besides, the IC50 with SW-620 [2] was 6.9 µM; in the test with NCI-H1975, 8 µM; in the test with HT-29, above 20 µM; in the test with HeLa, above 20 µM.

In the case of `COc1cc2nccc(Oc3ccc(NC(=O)c4cn(C)c(=O)cc4Nc4ccccc4)cc3)c2cc1OC`, the inhibition in [1] was 31.1%; in test [3], 40.9%. The IC50 with SW-620 [2] turned out to be 4.43 µM.

Consider `COc1cc2nccc(Oc3ccc(NC(=O)c4cnc(Cl)cc4Nc4ccccc4F)cc3)c2cc1OC`, for which the inhibition in [1] came to 50.1%; in test [3] it was 51.5%. Besides, the IC50 in the test with SW-620 [2] was found to be 8.1 µM.

For `COc1cc2nccc(Oc3ccc(NC(=O)c4cnc5ccc(Br)cc5c4Nc4ccc(F)c(Br)c4)cc3F)c2cc1OC`, the inhibition was determined as 13.7% in [1] and 6.6% in test [3].

Take `COc1cc2nccc(Oc3ccc(NC(=O)c4cnc(Cl)cc4Nc4ccccc4)cc3)c2cc1OC`: the inhibition is 52.1% in [1] and 48.2% in test [3]. The IC50 in the test on SW-620 [2] was found to be 1.92 µM.

Turning to `COc1cc2nccc(Oc3ccc(NC(=O)c4cnc(Cl)cc4Nc4cccc(Cl)c4)cc3)c2cc1OC`, the inhibition in test [1] came to 31.9%; in [3], 55.1%. Also, the IC50 with SW-620 [2] came to 4.33 µM.

Consider `COc1cc2nccc(Oc3ccc(NC(=O)c4cnc(Cl)cc4Nc4ccc(Cl)cc4)cc3)c2cc1OC`, for which the figures for the inhibition in test [1] and in test [3] were 38.5% and 51.9%, respectively. The IC50 with SW-620 [2] amounted to 2.38 µM.

As to `COc1cc2nccc(Oc3ccc(NC(=O)c4cnc(Cl)cc4Nc4cccc5ccccc45)cc3)c2cc1OC`, the results for the inhibition in test [1] and in [3] were 46.3% and 59.9%, respectively.

For the compound `COc1cc2nccc(Oc3ccc(NC(=O)c4c(Nc5ccc(F)c(Br)c5)cc(C)nc4Cl)cc3F)c2cc1OC`, the inhibition in test [1] came out at 17.7%; in test [3], 0.6%.

In the case of `COc1cc2nccc(Oc3ccc(NC(=O)c4cccnc4Nc4ccc(F)c(Br)c4)cc3F)c2cc1OC`, the inhibition in test [1] was 40.7%; in [3] it was 48.4%. Also, the IC50 in the test on SW-620 [2] worked out at 1.86 µM.

As for `COc1cc2nccc(Oc3ccc(NC(=O)C4(C(=O)Nc5ccc(F)cc5)CC4)cc3)c2cc1OC` [CABOZANTINIB], the result in the test with SW-620 [4] and in the test on SW-620 [8] was inactive. Also, the inhibition in test [1] came to 38.3%. In addition, the IC50 with SW-620 [2] is 3.37 µM; in the test with NCI-H1975, 6.67 µM; in the test on HT-29, 9.6 µM; in the test with HeLa, above 20 µM. Besides, the Activity with SW-620 [5] and in the test with SW-620 [7] was 40.9% each time.

For the compound `COc1cc2nccc(Oc3ccc(NC(=O)c4cnc(Cl)cc4Nc4ccc(Br)cc4F)cc3)c2cc1OC`, the inhibition stood at 31.6% in [1] and 70% in test [3]. Further, the IC50 was 2.45 µM in the test on SW-620 [2], above 20 µM in the test on HT-29 and above 20 µM in the test on HeLa.
